From ChEMBL document CHEMBL1128737, “Inhibition of herpes simplex virus type 1 helicase-primase by (dichloroanilino)purines and -pyrimidines” (J Med Chem, 1995)

Tests used:
[1] = target: T1, DNA helicase/primase complex protein (Herpes simplex virus (type 1 / strain 17)) (UniProt P10236); experiment: Inhibition against DNA-Dependent ATPase activity of HSV-1 helicase-primase in HSV-1-infected CV-1 cells; format: cell-based; set-up: concentration or dose not given beside the values; details: concentration not given here
T1 sequence (whole entry): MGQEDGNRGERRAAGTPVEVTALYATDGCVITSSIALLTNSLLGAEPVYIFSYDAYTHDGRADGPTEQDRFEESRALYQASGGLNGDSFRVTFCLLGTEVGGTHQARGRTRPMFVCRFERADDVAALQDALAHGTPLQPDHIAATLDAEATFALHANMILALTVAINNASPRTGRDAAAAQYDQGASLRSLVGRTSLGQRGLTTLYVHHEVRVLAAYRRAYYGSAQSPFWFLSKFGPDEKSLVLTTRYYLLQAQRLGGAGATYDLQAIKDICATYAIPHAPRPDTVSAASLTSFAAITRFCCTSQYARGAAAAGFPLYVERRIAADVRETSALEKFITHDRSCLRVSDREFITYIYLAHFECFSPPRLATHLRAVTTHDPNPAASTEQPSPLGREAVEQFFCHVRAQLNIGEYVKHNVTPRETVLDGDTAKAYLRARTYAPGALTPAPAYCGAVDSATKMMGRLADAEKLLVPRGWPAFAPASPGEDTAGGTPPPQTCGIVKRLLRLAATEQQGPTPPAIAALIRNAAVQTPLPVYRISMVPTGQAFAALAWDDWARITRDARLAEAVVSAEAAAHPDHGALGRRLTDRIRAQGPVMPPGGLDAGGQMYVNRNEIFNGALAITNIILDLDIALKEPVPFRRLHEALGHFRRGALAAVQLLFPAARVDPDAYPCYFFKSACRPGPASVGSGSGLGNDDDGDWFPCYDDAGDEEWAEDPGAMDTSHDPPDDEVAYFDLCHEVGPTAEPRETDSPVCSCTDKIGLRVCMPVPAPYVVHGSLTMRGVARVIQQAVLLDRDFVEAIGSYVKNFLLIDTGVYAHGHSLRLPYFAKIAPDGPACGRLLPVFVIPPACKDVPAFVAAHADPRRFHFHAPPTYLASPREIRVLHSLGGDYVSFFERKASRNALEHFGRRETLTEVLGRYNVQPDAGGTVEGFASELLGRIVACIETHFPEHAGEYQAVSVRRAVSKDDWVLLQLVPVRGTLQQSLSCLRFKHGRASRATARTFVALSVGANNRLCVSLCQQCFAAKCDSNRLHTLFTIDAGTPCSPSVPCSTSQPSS
Summary of the method: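 Three-subunit helicase-primase purified from HSV1-infected CV-1 cells, 15 units. DNA-dependent NTPase run with 1 mM ATP and 2 μg activated DNA, compounds in 5% DMSO, 20 min at 34 °C. Orthophosphate read with acidic molybdate-malachite green at 650 nm. Done in duplicate, averaged over at least two independent experiments.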

HeLa [2] = experiment: Inhibition of HSV-1 DNA synthesis in virus-infected HeLa cells; format: functional, cell-based; details: Homo sapiens
Summary of the method: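 HeLa cells (2 × 10^4/well) grown 24 h at 37 °C, infected with HSV1 KOS, adsorbed 90 min. Serial compound dilutions in DMEM/2% FCS added to duplicate wells for 24 h.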

HeLa [3] = experiment: Inhibition of [3H]thymidine incorporation into the DNA of uninfected HeLa cells; format: functional, cell-based; details: Homo sapiens
Summary of the method: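 Uninfected HeLa cells (3 × 10^6/well) in DMEM/10% FCS grown 24 h, then given serial compound dilutions or DMSO in duplicate for a further 24 h at 37 °C. [3H]thymidine (1 μCi/mL) added for 3 h, followed by NaOH lysis, 5% TCA precipitation, filter collection and scintillation counting.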

DNA replication helicase = DNA replication helicase (Human herpesvirus 1, UniProt P10189); experiment: Inhibition against DNA-Dependent GTPase activity of two-subunit recombinant HSV-1 helicase-primase
[4] = target: T1, DNA helicase/primase complex protein (Herpes simplex virus (type 1 / strain 17)); experiment: (§1) Inhibition against the primase activity of HSV-1 helicase-primase at a concentration 200 micro/mL; format: functional; details: Human alphaherpesvirus 1
[5] = target: T2, DNA helicase/primase complex protein (Herpes simplex virus (type 1 / strain 17), UniProt P10236); experiment: (§2) Inhibition against Primase by coupled primase-DNA polymerase-I assay with the two subunit recombinant HSV-1 helicase primase; format: functional, Human alphaherpesvirus 1
T2 sequence (P10236 whole entry): T1 sequence (whole entry)
Summary of the method: (§3)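 Two-subunit baculovirus enzyme (1 unit) coupled to 1 unit E. coli Klenow. Buffer: 50 mM Tris·HCl pH 8.7, 3.5 mM MgCl2, 10% glycerol, 100 μg/mL BSA. Inhibitors in DMSO at 0.5% final, screened at 200 μg/mL. Run 60 min at 34 °C; EDTA quench; polymer isolated on G50 and counted. Duplicates.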

[6] = target: T1, DNA helicase/primase complex protein (Herpes simplex virus (type 1 / strain 17)); experiment: as §1; details: Human alphaherpesvirus 1
[7] = target: T2, DNA helicase/primase complex protein; experiment: as §2; set-up: species or system Human alphaherpesvirus 1; summary of the method: as §3

DNA replication helicase, sequence (P10189 whole entry, looked up): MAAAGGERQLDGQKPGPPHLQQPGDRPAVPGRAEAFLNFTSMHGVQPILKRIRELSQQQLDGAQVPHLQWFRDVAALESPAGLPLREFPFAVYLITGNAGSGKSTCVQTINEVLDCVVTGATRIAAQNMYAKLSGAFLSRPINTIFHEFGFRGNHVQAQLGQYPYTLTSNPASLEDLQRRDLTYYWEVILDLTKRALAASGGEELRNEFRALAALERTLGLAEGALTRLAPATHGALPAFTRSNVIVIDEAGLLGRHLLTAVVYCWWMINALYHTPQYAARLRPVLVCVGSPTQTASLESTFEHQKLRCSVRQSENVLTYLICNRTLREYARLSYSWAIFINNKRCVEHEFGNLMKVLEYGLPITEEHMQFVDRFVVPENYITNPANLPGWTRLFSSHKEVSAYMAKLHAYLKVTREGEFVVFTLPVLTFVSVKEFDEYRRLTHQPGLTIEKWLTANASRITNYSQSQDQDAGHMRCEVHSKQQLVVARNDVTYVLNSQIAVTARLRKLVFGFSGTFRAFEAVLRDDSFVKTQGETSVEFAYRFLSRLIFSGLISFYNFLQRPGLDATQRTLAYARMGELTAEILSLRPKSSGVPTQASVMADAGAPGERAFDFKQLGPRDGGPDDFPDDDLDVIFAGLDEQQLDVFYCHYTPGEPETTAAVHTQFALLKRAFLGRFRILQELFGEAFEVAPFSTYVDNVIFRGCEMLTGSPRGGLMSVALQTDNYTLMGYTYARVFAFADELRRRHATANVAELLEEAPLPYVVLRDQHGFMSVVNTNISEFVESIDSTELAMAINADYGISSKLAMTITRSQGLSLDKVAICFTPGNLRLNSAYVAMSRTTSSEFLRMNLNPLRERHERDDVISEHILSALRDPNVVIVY

Structure (SMILES) | inhibition [1] | IC50 (HeLa [2]) | IC50 (HeLa [3]) | other results
Oc1ccc(Nc2nc(O)c3[nH]cnc3n2)cc1 | 17% | – | – | –
Nc1nc(Nc2cc(Cl)cc(Cl)c2)nc2c1ncn2[C@H]1C[C@H](O)[C@@H](CO)O1 | – | 49 µM | 0.4 µM | –
Oc1[nH]c(Nc2ccc(Cl)c(Cl)c2)nc2ncnc1-2 | 98% | > 200 µM | 250 µM | IC50 (DNA replication helicase): 880 µM; inhibition [4]: 89%; IC50 [5]: 59 µM
Oc1[nH]c(Nc2ccc3c(c2)CCC3)nc2ncnc1-2 | 0% | – | – | –
Nc1nc(Nc2cc(Cl)cc(Cl)c2)nc2c1ncn2COC(CO)CO | – | 61.6 µM | 5.5 µM | –
Oc1[nH]c(Nc2ccc(F)c(F)c2)nc2ncnc1-2 | 73% | – | – | –
O=c1[nH]c(Nc2cc(Cl)cc(Cl)c2)nc2c1ncn2COC(CO)CO | – | 91 µM | 22.9 µM | –
O=c1[nH]c(Nc2cccc(C(F)(F)F)c2)nc2[nH]cnc12 | 13% | – | – | –
O=c1[nH]c(Nc2cc(Cl)cc(Cl)c2)nc2nc[nH]c12 | – | – | – | IC50 (DNA replication helicase): 910 µM
OC[C@H]1O[C@@H](n2cnc3c(Cl)nc(Nc4cc(Cl)cc(Cl)c4)nc32)C[C@@H]1O | – | 23 µM | 2.7 µM | –
Nc1nc(O)cc(Nc2cc(Cl)cc(Cl)c2)n1 | – | – | – | inhibition [6]: 34%
Oc1[nH]c(Nc2ccc(F)c(Cl)c2)nc2ncnc1-2 | 96% | – | – | –
O=c1[nH]c(Nc2cc(Cl)cc(Cl)c2)nc2c1ncn2COCCO | – | 14.4 µM | 23.4 µM | –
Nc1nc(Cl)cc(Nc2ccc(Cl)c(Cl)c2)n1 | – | 62 µM | 25 µM | IC50 [7]: 8.7 µM; inhibition [6]: 98%
CCc1cccc(Nc2nc(O)c3[nH]cnc3n2)c1 | 42% | – | – | –
Oc1[nH]c(Nc2ccc(Br)cc2)nc2ncnc1-2 | 40% | – | – | –
Nc1nc(Nc2cc(Cl)cc(Cl)c2)nc2c1ncn2COCCO | – | 12.9 µM | 2.5 µM | –

Structure (SMILES) | inhibition [1] | IC50 (HeLa [2]) | IC50 (HeLa [3]) | other results
Oc1[nH]c(Nc2ccc(F)cc2)nc2ncnc1-2 | 5% | – | – | –
Oc1[nH]c(Nc2cccc(Cl)c2)nc2ncnc1-2 | 60% | – | – | –
OCCOCn1cnc2c(Cl)nc(Nc3cc(Cl)cc(Cl)c3)nc21 | – | 5 µM | 7.4 µM | –
Nc1[nH]c(Nc2cc(Cl)cc(Cl)c2)nc2ncnc1-2 | – | 69 µM | 21 µM | inhibition [6]: 93%
Oc1cc(Nc2ccc(Cl)c(Cl)c2)nc(O)n1 | – | – | – | inhibition [6]: 30%; IC50 (DNA replication helicase): > 2000 µM
Cc1ccc(Nc2nc(O)c3[nH]cnc3n2)cc1 | 0% | – | – | –
O=c1[nH]c(Nc2cc(Cl)cc(Cl)c2)nc2c1ncn2[C@H]1C[C@H](O)[C@@H](CO)O1 | – | 190 µM | 32 µM | –
Oc1[nH]c(Nc2cc(Cl)cc(Cl)c2)nc2ncnc1-2 | 70% | > 200 µM | > 200 µM | inhibition [4]: 94%
Nc1nc(O)cc(Nc2ccc(Cl)c(Cl)c2)n1 | – | – | – | inhibition [6]: 44%; IC50 (DNA replication helicase): 850 µM
Nc1[nH]c(Nc2ccc(Cl)c(Cl)c2)nc2ncnc1-2 | – | 75 µM | 15 µM | inhibition [6]: 94%; IC50 (DNA replication helicase): 850 µM
Nc1nc(Nc2cc(Cl)cc(Cl)c2)nc2nc[nH]c12 | – | – | – | IC50 (DNA replication helicase): 920 µM
Nc1nc2c(ncn2COCCO)c(=O)[nH]1 [ACYCLOVIR] | – | 1.9 µM | > 200 µM | –
Nc1nc(Nc2cc(Cl)cc(Cl)c2)cc(=O)[nH]1 | – | – | – | IC50 (DNA replication helicase): 770 µM
Oc1cc(Nc2cc(Cl)cc(Cl)c2)nc(O)n1 | – | – | – | inhibition [6]: 46%; IC50 (DNA replication helicase): > 2000 µM
Oc1[nH]c(Nc2ccccc2)nc2ncnc1-2 | 0% | – | – | –
Nc1nc(Cl)cc(Nc2cc(Cl)cc(Cl)c2)n1 | – | 45 µM | 23 µM | inhibition [6]: 92%
